According to ChEMBL document CHEMBL2146421, “Synthesis and anticonvulsant activity of some new thiazolo[3,2-a][1,3]diazepine, benzo[d]thiazolo[5,2-a][12,6]diazepine and benzo[d]oxazolo[5,2-a][12,6]diazepine analogues” (Eur J Med Chem, 2011):

Key:
[1] = test system: Mus musculus; assay: Neurotoxicity in Swiss albino mouse assessed as effect on motor activity at 1.5 mmol/kg, ip after 30 mins; type: toxicity, organism-based; details: in vivo, 0.5 h
Method in brief: (§1)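 Motor activity measured with an activity meter at 0 and 30 min after i.p. dosing, zero time taken as 100%.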

[2] = Toxicity in Swiss albino mouse assessed as mortality at 1.5 mmol/kg, ip measured 7 to 11 mins before pentylenetetrazole challenge; type: organism-based; details: in vivo, read-out: Activity
Method in brief: (§2)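 Compounds given i.p. at 3.0, 1.5, 0.75 and 0.375 mmol/kg to 6 mice per compound. Deaths occurring before the PTZ injection were recorded. PTZ (83 mg/kg s.c.) followed 30 min after compound dosing.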

[3] = test system: Mus musculus; assay: Neurotoxicity in Swiss albino mouse assessed as inability to climb up backwards in a glass tube within 30 seconds at 1.5 mmol/kg, ip measured after 15 and 25 mins by Chimney test; type: toxicity, organism-based; details: in vivo
Method in brief: (§3)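 Chimney test: 15 and 25 min after i.p. dosing (3.0, 1.5, 0.75, 0.375 mmol/kg), inability of mice to climb backwards up a glass tube 25 cm long, 3 cm inner diameter, within 30 s recorded as neurological deficit.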

[4] = test system: Mus musculus; assay: Anticonvulsant activity in Swiss albino mouse assessed as protection against pentylenetetrazole-induced convulsion at 1.5 mmol/kg, ip treated after 30 mins of pentylenetetrazole measured for 30 mins; type: functional
[5] = test system: Mus musculus; assay: Hypnotic activity in Swiss albino mouse assessed as righting reflex at 1.5 mmol/kg, ip; type: ADME, organism-based; details: in vivo
[6] = test system: Mus musculus; assay: Neurotoxicity in Swiss albino mouse assessed as effect on motor activity at 0.75 mmol/kg, ip after 30 mins; type: toxicity, organism-based; details: in vivo, 0.5 h; method in brief: as §1
[7] = test system: Mus musculus; assay: Anticonvulsant activity in Swiss albino mouse assessed as protection against pentylenetetrazole-induced convulsion at 0.375 mmol/kg, ip treated after 30 mins of pentylenetetrazole measured for 30 mins; type: functional
[8] = test system: Mus musculus; assay: Anticonvulsant activity in Swiss albino mouse assessed as protection against pentylenetetrazole-induced convulsion at 0.75 mmol/kg, ip treated after 30 mins of pentylenetetrazole measured for 30 mins; type: functional
[9] = test system: Mus musculus; assay: Neurotoxicity in Swiss albino mouse assessed as effect on motor activity at 0.375 mmol/kg, ip after 30 mins; type: toxicity, organism-based; details: in vivo, 0.5 h; method in brief: as §1
[10] = test system: Mus musculus; assay: Neurotoxicity in Swiss albino mouse assessed as inability to climb up backwards in a glass tube within 30 seconds at 0.375 mmol/kg, ip measured after 15 and 25 mins by Chimney test; type: toxicity, organism-based; details: in vivo; method in brief: as §3
[11] = test system: Mus musculus; assay: Hypnotic activity in Swiss albino mouse assessed as righting reflex at 0.375 mmol/kg, ip; type: ADME, organism-based; details: in vivo
[12] = test system: Mus musculus; assay: Neurotoxicity in Swiss albino mouse assessed as inability to climb up backwards in a glass tube within 30 seconds at 0.75 mmol/kg, ip measured after 15 and 25 mins by Chimney test; type: toxicity, organism-based; details: in vivo; method in brief: as §3
[13] = test system: Mus musculus; assay: Hypnotic activity in Swiss albino mouse assessed as righting reflex at 0.75 mmol/kg, ip; type: ADME, organism-based; details: in vivo
[14] = Toxicity in Swiss albino mouse assessed as mortality at 0.375 mmol/kg, ip measured 7 to 11 mins before pentylenetetrazole challenge; type: organism-based; details: in vivo, read-out: Activity; method in brief: as §2
[15] = Toxicity in Swiss albino mouse assessed as mortality at 0.75 mmol/kg, ip measured 7 to 11 mins before pentylenetetrazole challenge; type: organism-based; details: in vivo, read-out: Activity; method in brief: as §2
[16] = Toxicity in ip dosed Swiss albino mouse assessed as sedative effect; type: organism-based; details: in vivo
[17] = test system: Mus musculus; assay: Anticonvulsant activity in Swiss albino mouse assessed as protection against maximal electroshock-induced convulsion at 0.75 mmol/kg, ip […]; type: functional
Method in brief: (§4)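 Test agent given i.p. to mice; 30 min later electric shock applied through the ears, animals released immediately to observe maximal seizure; percentage protected recorded (10 animals per dose in dose-response runs).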

[18] = test system: Mus musculus; assay: Hypnotic activity in Swiss albino mouse assessed as righting reflex at 3 mmol/kg, ip; type: ADME, organism-based; details: in vivo
[19] = Toxicity in Swiss albino mouse assessed as mortality at 3 mmol/kg, ip measured 7 to 11 mins before pentylenetetrazole challenge; type: organism-based; details: in vivo, read-out: Activity; method in brief: as §2
[20] = test system: Mus musculus; assay: Anticonvulsant activity in Swiss albino mouse assessed as protection against maximal electroshock-induced convulsion at 0.37 mmol/kg, ip […]; type: functional
Method in brief: (§5)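 Test compound given i.p. to mice; 30 min later, electric shock was applied through the ears while the mice were hand-restrained. The mice were then released to observe the maximal seizure. Each dose was tested in 10 animals and the percentage protected was recorded.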

[21] = species on record: Mus musculus; assay: Protective index, ratio of TD50 for Swiss albino mouse to ED50 for anticonvulsant activity in Swiss albino mouse; type: functional
Method in brief: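 TD50 (median sedative dose) divided by ED50 (median effective dose), from dose-response curves at 10 mice per dose; 95% confidence limits given.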

[22] = test system: Mus musculus; assay: Neurotoxicity in Swiss albino mouse assessed as inability to climb up backwards in a glass tube within 30 seconds at 3 mmol/kg, ip measured after 15 and 25 mins by Chimney test; type: toxicity, organism-based; details: in vivo; method in brief: as §3
[23] = test system: Mus musculus; assay: Anticonvulsant activity in Swiss albino mouse assessed as protection against pentylenetetrazole-induced convulsion at 0.37 mmol/kg, ip treated 30 mins before pentylenetetrazole measured for 30 mins
[24] = Toxicity in Swiss albino mouse by Spearman-Karber method; type: organism-based; details: in vivo
Method in brief: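 LD50 in mice was determined by the Spearman–Karber method, with doses chosen at equal logarithmic intervals. 95% confidence limits were reported.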

[25] = test system: Mus musculus; assay: Anticonvulsant activity in Swiss albino mouse assessed as protection against maximal electroshock-induced convulsion at 3.0 mmol/kg, ip […]; type: functional; method in brief: as §4
[26] = test system: Mus musculus; assay: Anticonvulsant activity in ip dosed Swiss albino mouse assessed as protection against maximal electroshock-induced convulsion; type: functional; method in brief: as §4
[27] = test system: Mus musculus; assay: Anticonvulsant activity in Swiss albino mouse assessed as protection against pentylenetetrazole-induced convulsion at 3 mmol/kg, ip treated after 30 mins of pentylenetetrazole measured for 30 mins; type: functional
[28] = Therapeutic index, ratio of LD50 for Swiss albino mouse to ED50 for anticonvulsant activity in Swiss albino mouse; type: organism-based; details: in vivo, read-out: Ratio LD50/ED50
Method in brief: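 TI was calculated as LD50/ED50. ED50 came from dose-response curves in 10 mice per dose. LD50 was determined by the Spearman–Karber method, with doses at equal logarithmic intervals.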

[29] = test system: Mus musculus; assay: Neurotoxicity in Swiss albino mouse assessed as inability to climb up backwards in a glass tube within 30 seconds at 0.37 mmol/kg, ip measured after 15 and 25 mins by Chimney test; type: toxicity, organism-based; details: in vivo; method in brief: as §3
[30] = test system: Mus musculus; assay: Anticonvulsant activity in Swiss albino mouse assessed as protection against bicuculline-induced convulsion at 3.0 mmol/kg, ip […] measured for 30 mins; type: functional
Method in brief: (§6)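 Mice (6 per compound) dosed i.p.; 30 min later given bicuculline 1 mg/kg s.c. (freshly dissolved in 1 ml warmed 0.1 N HCl, made up with 0.9% NaCl), then observed 30 min; percentage anticonvulsion (animals protected) calculated. Dose-response runs used 10 animals per dose.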

[31] = test system: Mus musculus; assay: Anticonvulsant activity in Swiss albino mouse assessed as protection against bicuculline-induced convulsion at 0.37 mmol/kg, ip […] measured for 30 mins; type: functional; method in brief: as §6
[32] = test system: Mus musculus; assay: Anticonvulsant activity in Swiss albino mouse assessed as protection against bicuculline-induced convulsion at 1.5 mmol/kg, ip […] measured for 30 mins; type: functional; method in brief: as §6
[33] = test system: Mus musculus; assay: Anticonvulsant activity in Swiss albino mouse assessed as protection against maximal electroshock-induced convulsion at 1.5 mmol/kg, ip […]; type: functional; method in brief: as §5
[34] = test system: Mus musculus; assay: Neurotoxicity in Swiss albino mouse assessed as effect on motor activity at 3 mmol/kg, ip after 30 mins; type: toxicity, organism-based; details: in vivo, 0.5 h; method in brief: as §1
[35] = test system: Mus musculus; assay: Anticonvulsant activity in Swiss albino mouse assessed as protection against bicuculline-induced convulsion at 0.75 mmol/kg, ip […] measured for 30 mins; type: functional; method in brief: as §6
[36] = test system: Mus musculus; assay: Anticonvulsant activity in Swiss albino mouse assessed as protection against picrotoxin-induced convulsion at 1.5 mmol/kg, ip […] measured for 30 mins; type: functional
Method in brief: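 Test compound given i.p.; 30 min later, picrotoxin 3.15 mg/kg s.c. was injected. Picrotoxin was freshly dissolved in 1 ml warmed 0.1 N HCl and made up with 0.9% NaCl. Each dose was tested in 10 animals and the percentage of mice protected from clonic convulsions was recorded.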

[37] = Toxicity in Swiss albino mouse assessed as mortality at 1.38 mmol/kg, sc; type: organism-based; details: in vivo, read-out: Activity
[38] = test system: Mus musculus; assay: Neurotoxicity in Swiss albino mouse assessed as inability to climb up backwards in a glass tube within 30 seconds at 1.38 mmol/kg, ip measured after 15 and 25 mins by Chimney test; type: toxicity, organism-based; details: in vivo
Method in brief: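 Chimney test: at 15 and 25 min after dosing, inability of mice to climb backwards up a glass tube (25 cm long, 3 cm inner diameter) within 30 s was scored as neurological deficit.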

[39] = test system: Mus musculus; assay: Anticonvulsant activity in Swiss albino mouse assessed as protection against pentylenetetrazole-induced convulsion at 1.38 mmol/kg, ip treated after 30 mins of pentylenetetrazole measured for 30 mins; type: functional

O=C1CCCN2C=CSC2=N1
Activity [1]: 0% | mortality [2]: 33% | Activity [3]: 0% | Activity [4]: 0% | Activity [5]: 0%

O=C1CCCN2C=C(Br)SC2=N1
Activity [6]: 13% | Activity [1]: 12% | Activity [7]: 0% | Activity [8]: 0% | mortality [2]: 0% | Activity [3]: 80% | Activity [4]: 30% | Activity [9]: 15% | Activity [10]: 10% | Activity [11]: 0% | Activity [12]: 40% | Activity [5]: 30% | Activity [13]: 0% | mortality [14]: 0% | mortality [15]: 0%

S=C1CCCN2C=CSC2=N1
Activity [6]: 26% | Activity [1]: 11% | Activity [7]: 0% | Activity [8]: 0% | mortality [2]: 50% | Activity [3]: 100% | Activity [4]: 0% | Activity [9]: 30% | Activity [10]: 10% | Activity [11]: 0% | Activity [12]: 30% | Activity [5]: 0% | Activity [13]: 0% | mortality [14]: 0% | mortality [15]: 10%

O=C1CCCN2C(=N1)Sc1ccccc12
Activity [1]: 0% | Activity [7]: 0% | Activity [8]: 0% | mortality [2]: 0% | Activity [3]: 0% | Activity [4]: 70% | Activity [5]: 0%

O=C1CCCN2C(=N1)Sc1cc(Cl)ccc12
Activity [6]: 20% | TD50 [16]: 417 mg/kg | Activity [1]: 33% | Activity [17]: 0% | Activity [18]: 20% | mortality [19]: 0% | Activity [20]: 0% | Ratio TD50/ED50 [21]: 1.09 | Activity [8]: 25% | mortality [2]: 0% | Activity [3]: 25% | Activity [22]: 100% | Activity [23]: 0% | Activity [4]: 50% | LD50 [24]: 617 mg/kg | Activity [25]: 33% | ED50 [26]: 380 mg/kg | Activity [27]: 100% | selectivity ratio [28]: 1.62 | Activity [29]: 0% | Activity [30]: 100% | Activity [31]: 10% | Activity [32]: 66% | Activity [12]: 0% | Activity [5]: 0% | Activity [13]: 0% | Activity [33]: 0% | Activity [34]: 67% | mortality [15]: 0% | Activity [35]: 10% | Activity [36]: 20%

O=C1CCCN2C(=N1)Oc1ccc(Cl)cc12
Activity [6]: 33% | TD50 [16]: 355 mg/kg | Activity [1]: 50% | Activity [17]: 0% | Activity [18]: 17% | mortality [19]: 0% | Activity [20]: 0% | Ratio TD50/ED50 [21]: 1.41 | Activity [8]: 33% | mortality [2]: 0% | Activity [3]: 50% | Activity [22]: 100% | Activity [23]: 0% | Activity [4]: 67% | LD50 [24]: 537 mg/kg | Activity [25]: 70% | ED50 [26]: 251 mg/kg | Activity [27]: 100% | selectivity ratio [28]: 2.14 | Activity [29]: 0% | Activity [30]: 100% | Activity [31]: 0% | Activity [32]: 50% | Activity [12]: 17% | Activity [5]: 0% | Activity [13]: 0% | Activity [33]: 10% | Activity [34]: 80% | mortality [15]: 0% | Activity [35]: 20% | Activity [36]: 40%

CCCC(CCC)C(=O)[O-].[Na+] [VALPROATE SODIUM]
mortality [37]: 0% | Activity [38]: 100% | Activity [39]: 100%
